Test results from ChEMBL document CHEMBL3232979, “Discovery of a novel series of orally active nociceptin/orphanin FQ (NOP) receptor antagonists based on a dihydrospiro(piperidine-4,7'-thieno[2,3-c]pyran) scaffold” (J Med Chem, 2014).
The source made the active and inactive calls. The rule behind the calls is not given here.

Assays:
[1] = target: Nociceptin receptor (Homo sapiens, UniProt P41146); test: Displacement of [3H]-nociceptin from human recombinant NOP receptor expressed in CHO cells after 60 mins by scintillation counting; type: cell-based
Chain of Nociceptin receptor (P41146 whole entry): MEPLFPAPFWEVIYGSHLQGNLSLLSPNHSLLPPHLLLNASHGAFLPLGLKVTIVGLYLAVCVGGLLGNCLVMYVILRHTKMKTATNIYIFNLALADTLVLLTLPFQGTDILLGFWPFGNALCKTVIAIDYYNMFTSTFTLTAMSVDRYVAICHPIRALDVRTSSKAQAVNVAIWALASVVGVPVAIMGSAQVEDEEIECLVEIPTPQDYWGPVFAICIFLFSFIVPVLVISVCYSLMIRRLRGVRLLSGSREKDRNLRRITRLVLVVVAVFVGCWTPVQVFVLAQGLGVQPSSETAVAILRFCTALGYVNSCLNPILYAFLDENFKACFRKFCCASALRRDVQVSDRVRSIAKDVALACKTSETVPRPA

[2] = target: Mu-type opioid receptor (Homo sapiens, UniProt P35372); test: Displacement of [3H]-diprenorphine from human mu opioid receptor after 120 mins by cell based assay
Chain of Mu-type opioid receptor (P35372 whole entry): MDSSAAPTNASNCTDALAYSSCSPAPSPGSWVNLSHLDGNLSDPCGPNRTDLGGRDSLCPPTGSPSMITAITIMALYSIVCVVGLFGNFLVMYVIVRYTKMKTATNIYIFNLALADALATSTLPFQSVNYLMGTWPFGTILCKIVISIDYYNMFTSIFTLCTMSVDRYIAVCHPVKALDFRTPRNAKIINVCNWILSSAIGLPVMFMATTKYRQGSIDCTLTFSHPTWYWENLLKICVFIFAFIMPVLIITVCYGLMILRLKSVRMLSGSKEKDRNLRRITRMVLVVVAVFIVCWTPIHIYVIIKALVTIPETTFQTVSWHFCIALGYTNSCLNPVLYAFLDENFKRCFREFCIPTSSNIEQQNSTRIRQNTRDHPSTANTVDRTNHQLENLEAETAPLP
Outline: (§1)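 Radioligand binding with [3H]-diprenorphine on membranes from CHO cells overexpressing recombinant human kappa, mu or delta opioid receptor; Ki determined.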

[3] = system: Rattus norvegicus; test: Ex vivo receptor occupancy of NOP receptor in Sprague-Dawley rat brain at 10 mg/kg, po after 24 hrs by LC-MS/MS analysis; type: functional
Outline: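 Male Sprague-Dawley rats, 220–300 g, 12 h light:dark cycle, free chow and water. A single oral 10 mg/kg dose or oral vehicle was given. 24 h later, nonlabeled tracer was given as an iv tail-vein bolus at 3 μg/kg. Brain was taken 40 min after tracer (hypothalamus, striatum), homogenized in ACN with 0.1% formic acid, centrifuged, diluted with water and read by LC-MS/MS.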

[4] = target: Kappa-type opioid receptor (Homo sapiens, UniProt P41145); test: Displacement of [3H]-diprenorphine from human kappa opioid receptor after 120 mins by cell based assay; outline: as §1
Chain of Kappa-type opioid receptor (P41145 whole entry): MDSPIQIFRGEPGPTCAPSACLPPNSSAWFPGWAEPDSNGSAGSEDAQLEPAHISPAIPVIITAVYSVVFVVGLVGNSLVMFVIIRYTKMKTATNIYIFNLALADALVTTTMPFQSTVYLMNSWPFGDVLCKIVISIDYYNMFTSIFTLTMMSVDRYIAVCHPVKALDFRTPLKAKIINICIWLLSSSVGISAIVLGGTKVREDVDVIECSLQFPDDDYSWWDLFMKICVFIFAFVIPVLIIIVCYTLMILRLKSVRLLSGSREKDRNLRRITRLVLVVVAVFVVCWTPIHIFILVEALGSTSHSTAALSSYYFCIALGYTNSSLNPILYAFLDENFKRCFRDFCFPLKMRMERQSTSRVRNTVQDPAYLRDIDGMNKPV

[5] = target: Delta-type opioid receptor (Homo sapiens, UniProt P41143); test: Displacement of [3H]-diprenorphine from human delta opioid receptor after 120 mins by cell based assay; outline: as §1
Chain of Delta-type opioid receptor (P41143 whole entry): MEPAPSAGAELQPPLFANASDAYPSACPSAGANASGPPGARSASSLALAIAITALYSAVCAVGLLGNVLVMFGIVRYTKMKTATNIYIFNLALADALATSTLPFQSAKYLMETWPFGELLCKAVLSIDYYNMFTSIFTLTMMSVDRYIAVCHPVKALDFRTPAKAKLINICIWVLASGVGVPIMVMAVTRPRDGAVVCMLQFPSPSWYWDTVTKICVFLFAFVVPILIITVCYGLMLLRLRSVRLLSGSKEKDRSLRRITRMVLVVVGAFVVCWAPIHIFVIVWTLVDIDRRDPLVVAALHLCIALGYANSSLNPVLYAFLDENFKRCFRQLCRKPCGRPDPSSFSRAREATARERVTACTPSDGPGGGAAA

[6] = system: Rattus norvegicus; test: Reversal of Ro64-6198-incued hypothermia in Sprague-Dawley rat at 0.1 to 0.3 mg/kg, po administered 60 mins before Ro64-6198 challenge measured after 120 mins; type: functional, organism-based
Outline: (§2)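 Male Sprague-Dawley rats, 225 g, housed 2 per cage, acclimated at least 90 min. Rectal temperature was taken, then oral gavage of vehicle or test compound (0.03, 0.1 or 0.3 mg/kg). A second temperature was taken at 60 min, then Ro64-6198 (6 mg/kg sc) or vehicle was given, and a third temperature 120 min later. Between-group ANOVA with Dunnett posthoc tests against vehicle and agonist controls.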

[7] = Oral bioavailability in Sprague-Dawley rat at 10 mg/kg; type: ADME, organism-based; settings: in vivo
Outline: (§3)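 Male Sprague-Dawley rats (n = 3 per treatment), fasted 4–24 h, dosed iv bolus at 1 mg/kg or po at 3 or 10 mg/kg in 20% (w/w) Captisol in 25 mM phosphate buffer pH 2. Arterial blood sampled 0–16 or 24 h into EDTA, and plasma protein-precipitated with internal standard. LC-MS/MS quantitation against plasma standard curve (1–50 000 ng/mL). Noncompartmental analysis. F = dnAUCpo/dnAUCiv.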

[8] = system: Rattus norvegicus; test: Reversal of Ro64-6198-incued hypothermia in po dosed Sprague-Dawley rat administered 60 mins before Ro64-6198 challenge measured after 120 mins; type: functional, organism-based; outline: as §2
[9] = Volume of distribution in Sprague-Dawley rat at 1 mg/kg, iv; type: ADME, organism-based; design: dose 1 mg/kg, route intravenous; settings: in vivo; outline: as §3
[10] = Plasma clearance in Sprague-Dawley rat at 1 mg/kg, iv; type: ADME, organism-based; design: dose 1 mg/kg, route intravenous; outline: as §3
[11] = system: Rattus norvegicus; test: Toxicity in Sprague-Dawley rat assessed as basal body temperature at 0.03 to 0.3 mg/kg, po after 60 mins; settings: in vivo, 1 h
[12] = AUC (0 to infinity) in Sprague-Dawley rat at 10 mg/kg, po; type: ADME, organism-based; design: time infinity, dose 10 mg/kg, route oral; settings: plasma; outline: as §3
[13] = Plasma elimination half life in Sprague-Dawley rat at 1 mg/kg, iv; type: ADME, organism-based; design: dose 1 mg/kg, route intravenous; settings: read-out: beta t1/2 (converted); outline: as §3
[14] = AUC (0 to infinity) in Sprague-Dawley rat at 3 mg/kg, po; type: ADME, organism-based; design: time infinity, dose 3 mg/kg, route oral; settings: plasma; outline: as §3
[15] = Oral bioavailability in Sprague-Dawley rat at 3 mg/kg; type: ADME, organism-based; settings: in vivo; outline: as §3
[16] = Metabolic stability in rat hepatic microsomes assessed as GSH-adduct formation; type: ADME, Liver, Microsome
Outline: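 GSH trapping: compounds incubated with rat hepatic microsomes and glutathione; metabolite profiling by LC/MS for GSH conjugates.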

Compound	Ki [1] [nM]	Ki [2] [nM]	Occ [3] [%]	Ki [4] [nM]	Ki [5] [nM]	further results
Cc1nn(-c2c(F)cccc2CN(C)C)cc1CN1CCC2(CC1)OCCc1cc(F)sc12	0.0648					
Cc1nn(-c2c(F)cccc2CN(C)C)cc1CN1CCC2(CC1)OCCc1cc(Cl)sc12	0.122					
Cc1nn(-c2ncccc2-c2ncc[nH]2)cc1CN1CCC2(CC1)OCC(F)(F)c1cc(Cl)sc12	0.0916	> 375	88	> 375	> 375	
Cc1nn(-c2ncccc2CO)cc1CN1CCC2(CC1)OCC(F)(F)c1cc(Cl)sc12.O=C(O)C(O)C(O)C(=O)O	0.105	> 375	62	> 375	> 375	Activity [6]: Active; bioavailability [7]: 57%; Activity [8]: Dose-dependent effect; Vd [9]: 5.3 L/kg; clearance [10]: 23.9 mL/min/kg; Activity [11]: Non-toxic; AUC(0-inf) [12]: 4100 ng·h/mL; half-life [13]: 3.8 h
COCc1cccnc1-n1cc(CN2CCC3(CC2)OCCc2cc(Cl)sc23)c(C)n1	0.0908					
Cc1nn(-c2c(F)cccc2CO)cc1CN1CCC2(CC1)OCC(F)(F)c1cc(Cl)sc12.O=C(O)C(O)C(O)C(=O)O	0.114	> 375	87	> 375	> 375	bioavailability [7]: 51%; Vd [9]: 12.7 L/kg; clearance [10]: 60.5 mL/min/kg; AUC(0-inf) [12]: 1280 ng·h/mL; half-life [13]: 3.9 h
Cc1nn(-c2c(F)cccc2C(N)=O)cc1CN1CCC2(CC1)OCCc1cc(F)sc12	0.0954					
Cc1nn(-c2ncccc2CN(C)C)cc1CN1CCC2(CC1)OCC(F)(F)c1cc(Cl)sc12.O=C(O)C(O)C(O)C(=O)O	0.371	> 375	72	> 375	> 375	
Cc1nn(-c2c(F)cccc2CN(C)C)cc1CN1CCC2(CC1)OCC(F)(F)c1cc(Cl)sc12.O=C(O)C(O)C(O)C(=O)O	0.145	> 375	97	> 375	> 375	
Cc1nn(-c2c(F)cccc2F)cc1CN1CCC2(CC1)OCCc1cc(F)sc12	0.0711					
Cc1nn(-c2c(F)cccc2F)cc1CN1CCC2(CC1)OCC(F)(F)c1cc(Cl)sc12.O=C(O)C(O)C(O)C(=O)O	0.172	> 375	49	> 375	> 375	AUC(0-inf) [14]: 438 ng·h/mL; bioavailability [15]: 49%; Vd [9]: 28.2 L/kg; clearance [10]: 52.9 mL/min/kg; half-life [13]: 10.8 h
Cc1nn(-c2ncccc2F)cc1CN1CCC2(CC1)OCCc1cc(F)sc12	0.139					
COCc1cccnc1-n1cc(CN2CCC3(CC2)OCC(F)(F)c2cc(Cl)sc23)c(C)n1.O=C(O)C(O)C(O)C(=O)O	0.185	> 375	90	> 375	> 375	Stability [16]: Stable
Cc1nn(-c2ncccc2F)cc1CN1CCC2(CC1)OCC(F)(F)c1cc(Cl)sc12.O=C(O)C(O)C(O)C(=O)O	0.176	> 375	55	> 375	> 375	AUC(0-inf) [14]: 1820 ng·h/mL; bioavailability [15]: 62%; Vd [9]: 13.6 L/kg; clearance [10]: 19.8 mL/min/kg; half-life [13]: 12.1 h
COCc1cccnc1-n1cc(CN2CCC3(CC2)OCCc2cc(F)sc23)c(C)n1	0.0939					
CNCc1cccc(F)c1-n1cc(CN2CCC3(CC2)OCC(F)(F)c2cc(Cl)sc23)c(C)n1.O=C(O)C(O)C(O)C(=O)O	0.097	> 375	100	> 375	> 375	
